Results of several laboratories.
Protocols differ between the studies behind these lines.
CTSL: Procathepsin L (CTSL, Homo sapiens, UniProt P07711)
XDH: Xanthine dehydrogenase/oxidase (XDH, Bos taurus, UniProt P80457)

Cn1cc(-c2cccc(N3CCc4c(sc5c4CC(C)(C)C5)C3=O)c2CO)cc(Nc2ccncn2)c1=O  inhibition (Platelet-derived growth factor receptor alpha (PDGFRA, Homo sapiens, UniProt P16234); enzyme activity; inhibitor; 1 µM): 5%
CC(C)N1CCC[C@H]1CNC(=O)c1cn(C2CCCC2)c(=O)c2c1c1ccccc1n2C  inhibition (Alpha-1B adrenergic receptor (Adra1b, Rattus norvegicus, UniProt P15823); ligand displacement; radioligand; 10 µM): -10%
CC[C@H](NC(=O)OCc1ccccc1)C(=O)N[C@H](C(=O)N[C@@H](CC(C)C)C(=O)N(C)N(C#N)CCC(N)=O)C(C)(C)C  inhibition (CTSL; enzyme activity; inhibitor; 50 µM): 100%
COc1cc(Nc2ncc(F)c(Nc3ccc4c(n3)NC(=O)C(C)(C)O4)n2)cc(OC)c1OC  inhibition (5'-AMP-activated protein kinase catalytic subunit alpha-1 (PRKAA1, Homo sapiens, UniProt Q13131); binding; competition with immobilised ligand; 10 µM): 74%
C[C@H](C(=O)N[C@H]1COc2ccccc2[C@@H]1S(C)(=O)=O)c1ccc(F)cc1  inhibition (XDH; enzyme activity; inhibitor; 10 µM): 10%
O=C(Oc1cncc(Cl)c1)c1cc2cc(Cl)ccc2[nH]1  inhibition (CTSL; enzyme activity; inhibitor; 10 µM): 3%
N=C(N)c1ccc2cc(OC(=O)c3ccc(N=C(N)N)cc3)ccc2c1  inhibition (CTSL; enzyme activity; inhibitor; 10 µM): 57%
NC(=O)Cc1ccccc1  inhibition (XDH; enzyme activity; inhibitor; absorbance; 100 µg/mL): 7.3%
Cn1cc(-c2cc(F)cc(N3CCn4c(cc5c4CCCC5)C3=O)c2CO)cc(Nc2ccc(N3CCN(C4COC4)CC3)cn2)c1=O  inhibition (Mitogen-activated protein kinase kinase kinase kinase 5 (MAP4K5, Homo sapiens, UniProt Q9Y4K4); enzyme activity; inhibitor; 0.1 µM): 3%
CC(C)C[C@H](NC(=O)[C@H]1O[C@@H]1C(=O)O)C(=O)NCCCCN=C(N)N  inhibition (CTSL; enzyme activity; inhibitor; 5 nM): 39%
CN(C(=O)[C@H](Cc1ccccc1)NC(=O)[C@@H](NC(=O)OCc1ccccc1)C(C)(C)C)N(C#N)CCC(N)=O  inhibition (CTSL; enzyme activity; inhibitor; 50 µM): 99%
C#Cc1n[nH]c2c(-c3cn(C(C)c4ccccn4)c(=O)[nH]c3=O)cc(F)cc12 (stereo not drawn)  inhibition (Tyrosine-protein kinase Blk (BLK, Homo sapiens, UniProt P51451); enzyme activity; inhibitor; 1 µM): 3.1%
